# Assay outcomes deposited in PubChem by Broad Institute.
# ERp5 block = blocks human ERp5 reductase activity on insulin | inhibition, % at 9.99 µM | ERp5 insulin aggregation, absorbance 650 nm, 90 min | Q15084 | actives 0.05% (n = 350,000);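 active = mean replicate inhibition above about 25%, with every replicate also reaching it, limit read from the data, passing the limit was not always enough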
# Target sequence (Q15084 whole entry, looked up): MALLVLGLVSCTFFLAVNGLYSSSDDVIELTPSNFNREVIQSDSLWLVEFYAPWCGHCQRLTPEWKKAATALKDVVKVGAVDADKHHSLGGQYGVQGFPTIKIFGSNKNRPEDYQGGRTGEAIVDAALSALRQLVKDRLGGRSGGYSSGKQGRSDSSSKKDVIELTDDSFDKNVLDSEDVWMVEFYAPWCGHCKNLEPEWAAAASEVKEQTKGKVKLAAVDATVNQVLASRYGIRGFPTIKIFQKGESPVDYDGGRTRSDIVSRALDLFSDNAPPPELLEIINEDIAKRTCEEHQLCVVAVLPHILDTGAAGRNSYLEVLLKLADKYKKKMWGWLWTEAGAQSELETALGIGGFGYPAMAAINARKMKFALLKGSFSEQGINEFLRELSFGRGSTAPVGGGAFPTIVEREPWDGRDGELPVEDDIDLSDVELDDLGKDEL
# FGF22 binding = FGF22 (human) thermal shift binding. Q9HCT0. activity (Tm shift, normalised), % at 9.99 µM. AID 651658. recombinant FGF22 thermal shift, SYPRO orange fluorescence; percent of sucrose octasulfate shift, DMSO zero. actives 1.5% (n = 340,000);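 active = mean Tm shift, scaled 0 neutral to 100 positive control, at about 1.3% or above, every replicate too, limit read from the data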
# S100A4 MyoIIA = S100A4-myosin IIA interaction inhibition | P26447 | S100A4/TAMRA-MyoIIA peptide fluorescence polarization | inhibition, % at 10.7 µM | actives 0.14% (n = 360,000);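 active = mean inhibition of at least 70% across replicates, with every replicate also reaching that level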
# Target sequence (P26447 whole entry, looked up): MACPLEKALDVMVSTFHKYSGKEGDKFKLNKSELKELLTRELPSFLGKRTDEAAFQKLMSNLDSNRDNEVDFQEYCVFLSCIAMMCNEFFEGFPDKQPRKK
#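 Compound dosing: one dose per compound; test system: human S100A4 monomer with TAMRA-labelled myosin IIA peptide; probe or stimulus: TAMRA-labelled myosin IIA heavy-chain peptide probe, 5 nM; medium: HEPES buffer with Ca2+, pH 7.2; schedule: 5 min incubation before reading; benchmarks: neutral control DMSO, positive control TFP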
# PDI turbidity = blocks human protein disulfide isomerase activity; actives 0.052% (n = 350,000); inhibition, % at 10 µM; PDI insulin aggregation turbidity, A650, 90 min; P07237;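 active = mean inhibition across replicates of 30% or more, whatever share of single replicates reach that level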
# ERAP1 inh = ERAP1 (human) enzyme inhibition. Q9NZ08. actives 0.15% (n = 340,000). recombinant ERAP1, Leu-AMC fluorescence, 60 min. AID 652197. inhibition, % at 10.7 µM;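 active = mean replicate inhibition of at least 30%, or all replicates individually reaching that 30% level; inactive = mean below 30% and not every replicate reaching it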
# Numbers stand for hits; i = inactive; ? = inconclusive; nt = not tested or not shown. The full list was thinned out, with hits kept by preference.
SMILES,ERp5 block,FGF22 binding,S100A4 MyoIIA,PDI turbidity,ERAP1 inh
C[C@@H]1CN([C@@H](C)CO)C(=O)Cc2cc(NC(=O)c3ccncc3)ccc2O[C@@H]1CN(C)S(=O)(=O)c1cn(C)cn1,i,i,i,nt,i
CN1CCN(C2=C(Cl)C(=O)c3ccccc3C2=O)CC1,i,i,i,41,i
CCOC(=O)COc1ccccc1-c1ccno1,nt,nt,nt,i,nt
CCS(=O)(=O)Nc1cccc(C2=NN(C(C)=O)C(c3cccs3)C2)c1 (configuration not stated),i,43.0,i,i,i
Cn1ncc(C#N)c1/N=C/N1CCCCC1,nt,nt,nt,i,nt
COC(=O)[C@]1(C)N[C@H](CN(C)S(=O)(=O)c2ccc(OC(F)(F)F)cc2)[C@@H]2C(=O)N(C)C(=O)[C@@H]21,34,i,i,i,i
Cc1cc(/C=C2\SC(=O)NC2=O)c(C)n1-c1ccc(N2CCOCC2)cc1,i,i,i,i,67
CN(C(=O)CCc1nnc(CCCCc2ccccc2)o1)C1CC(C)(C)NC(C)(C)C1,i,i,i,i,i
Cc1ccccc1-n1c(=S)[nH]c2nc3c(cc2c1=O)CCCC3,i,43,i,i,i
O=C(Nc1ccc2c(c1)OCO2)N[C@H]1CC[C@H](CCNC(=O)C2CCCC2)O[C@H]1CO,i,i,i,nt,i
O=C(Nc1ccc(N2CCN(C(=O)c3cccs3)CC2)cc1)c1cccnc1,i,43,i,i,i
Cc1cc(/C=C2\SC(=O)NC2=O)c(C)n1-c1ccc(N(C)C)cc1,i,i,i,i,i
CC(=O)N(CCCCl)C(C#N)c1ccccc1 (configuration not stated),i,43.7,i,i,i
C=CCN=C(C)C1=C(O)C(C)OC1=O (configuration not stated),nt,nt,nt,i,nt
CC(NC1CCCC1)c1ccccc1 (configuration not stated),i,44,i,i,i
CC1(C(=O)NS(=O)(=O)c2cccc(F)c2)CCN1C(=O)Cc1ccc(-c2ccccc2)cc1 (configuration not stated),i,i,i,i,i
Cc1ccc(N(C)c2nc(N)nc(N)c2N=O)cc1,i,i,191,nt,i
CCCCN1CCC(=O)NC1=O,i,i,i,i,i
CCc1sc(C(=O)N2CCN(S(C)(=O)=O)CC2)cc1Br,i,i,i,i,i
CCOC(=O)C1CCCN(C(=S)Nc2cc(C)cc(C)c2)C1 (configuration not stated),nt,nt,nt,i,nt
COc1ccc2nc(-c3ccccc3)[nH]c2c1,nt,nt,nt,i,nt
Cc1ccc2cccc(S(=O)(=O)N3CCCc4ccccc43)c2n1,i,43.1,i,i,i
O=[N+]([O-])c1cc2no[n+]([O-])c2cc1N1CCCCC1,i,i,i,i,i
CC=Cc1ccc2n(c1=O)C[C@H]1[C@H](CO)[C@@H](C(=O)NCc3ccccc3)N(C)[C@@H]21 (mixture of isomers),i,17,i,nt,i
C[C@H](CO)N1C[C@H](C)[C@H](CN(C)C(=O)Nc2ccc(F)cc2)Oc2ccc(NC(=O)Nc3ccccc3)cc2CC1=O,i,i,i,nt,i
SMILES,ERp5 block,FGF22 binding,S100A4 MyoIIA,PDI turbidity,ERAP1 inh
C[C@H](CO)N1C[C@H](C)[C@@H](CN(C)S(=O)(=O)c2cn(C)cn2)Oc2ccc(NC(=O)c3ccncc3)cc2CC1=O,65,i,i,nt,i
CSc1ccc(CN2CCC(n3nccc3NC(=O)CCCc3ccccc3)CC2)cc1,i,i,i,i,i
O=C(C[C@@H]1CC[C@@H]2[C@H](COC[C@@H](O)CN2S(=O)(=O)c2ccccc2)O1)NCCN1CCCC1,43,nt,i,nt,i
CC(C)C(NC(=O)c1ccco1)C(=O)OCC(=O)Nc1ccc(C(N)=O)cc1 (configuration not stated),i,43.3,i,i,i
COc1ccc(NC(=O)N(C)C[C@H]2OCCCC[C@H](C)Oc3ccc(NC(=O)NC4CCCCC4)cc3C(=O)N([C@@H](C)CO)C[C@H]2C)cc1,i,i,i,nt,i
Nc1ccc(C(=O)NN2C(=O)[C@H](Cl)C2c2ccc(Cl)cc2)cc1 (some centres not stated),i,1.6,i,56,i
CCCCc1c(-c2cccc(Br)c2)ncn1CCc1ccccc1OC,i,35,i,nt,i
CC(=O)Nc1ccc(S(=O)(=O)NCCc2csc(-c3cccnc3)n2)cc1,i,i,i,i,i
O=C(CN1CCN(C(c2ccccc2)c2ccccc2)CC1)Nc1ccc(N2CCOCC2)cc1,i,43.0,i,i,i
O=C1NC(=O)C(Cc2ccccc2)(c2ccccc2)N1 (configuration not stated),i,i,i,i,i
N#Cc1c(N)n(C2OC(CO)C(O)C2O)c2ncnc(N)c12 (configuration not stated),i,43,i,i,i
C/C=C/c1ccc2c(c1)O[C@H](CN(C)S(C)(=O)=O)[C@@H](C)CN([C@@H](C)CO)S2(=O)=O,?,i,i,nt,i
CCOC(=O)Cc1ccc(NC(=O)c2cccc([N+](=O)[O-])c2)cc1,i,i,i,i,i
CSc1ccccc1C(=O)C1CCCN(Cc2cnn(-c3ccccc3)c2)C1 (configuration not stated),i,43,i,i,i
CN(C)C(=O)C[C@@H]1C=C[C@H](NC(=O)Nc2cccc(F)c2)[C@@H](CO)O1,i,i,97,nt,i
CCCNC(=O)N1C[C@@H](O)COC[C@@H]2O[C@H](CC(=O)N[C@H]3CCN(Cc4ccccc4)C3)CC[C@H]21,i,i,i,nt,i
COc1ccc(C[C@@H]2OC3(C=CC(=O)C=C3)O[C@H]2Cc2ccc(OC)cc2)cc1,nt,nt,nt,67,nt
CO[C@H]1CN(C)C(=O)c2ccc(NC(=O)NC(C)C)cc2OC[C@@H](C)N(C(=O)NC(C)C)C[C@H]1C,i,i,89,nt,i
O=C(Cn1c(-c2ccccc2)c[n+]2ccsc12)c1ccccc1,i,i,i,i,i
CC12CCC(=O)N1C(C(=O)Nc1ccc(Cl)c(Cl)c1)CS2 (configuration not stated),i,nt,i,i,i
O=C(C[C@H]1C[C@H](C(=O)N2CCCCC2)[C@@]2(CCc3ccccc3)c3[nH]c4ccc(Cl)cc4c3CCN2C1=O)NCc1cccc(C(F)(F)F)c1,i,33.9,i,i,nt
COc1cccc(NC(=O)N(C)C[C@@H]2Oc3cc(-c4ccccc4F)ccc3S(=O)(=O)N([C@H](C)CO)C[C@H]2C)c1,i,i,i,nt,i
Nc1ncnc2c1ncn2C1OC(CO)C(O)C1O (configuration not stated),i,43,i,i,i
CCOC(=O)C1CCCN(C(=O)c2cc3cc(F)ccc3[nH]2)C1 (configuration not stated),i,i,i,i,i
C[n+]1cccc(C(=O)N/N=C/c2ccc3c(c2)OCO3)c1,i,i,i,i,45.6
COC(=O)CSc1nc(C)c(C)c(C)c1C(N)=O,i,43,i,i,i
O=C(N/N=C/c1ccc([N+](=O)[O-])cc1)c1ccc(COc2ccccc2-c2ccccc2)cc1,i,43.7,i,i,i
